From PubChem BioAssay AID686919 (Broad Institute, 2013)
The source made the active and inactive calls.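 Rule for the calls: active = remaining cruzain activity at or below half of the DMSO control at 10 µM, implied only; inactive = remaining activity above half of control.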

Tested on: cruzain (cruzipain) [Trypanosoma cruzi]
Assay: cruzain protease inhibitors, dose response, mechanism study for T. cruzi phenotypic hit project, biochemical, dry powder, percent inhibition (AID 686919)
Conditions: recombinant cruzain, Z-Phe-Arg-AMC fluorescence rate; at 10 µM (top of the series)
Summary of the method: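 System: purified recombinant cruzain enzyme / Medium: 100 mM NaOAc pH 5.5, 5 mM DTT, 0.01% Triton X-100 / Times: 5 min room-temperature enzyme–compound preincubation, followed by 3 min rate reading / Measured by: kinetic AMC fluorescence, excitation 355 nm, emission 460 nm / Evaluation: release rate versus DMSO control / Controls: DMSO vehicle control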

remaining cruzain activity (% of DMSO control)	Structure (SMILES)
83.3% (inactive)	CN(C)C(=O)c1cccc(-c2ccc([C@H]3[C@H](CO)N4CCCCN(C(=O)CC5CC5)C[C@@H]34)cc2)c1
106% (inactive)	CN(C)C(=O)c1cccc(-c2ccc([C@H]3[C@H](CO)N4CCCCN(C(=O)C5CCC5)C[C@@H]34)cc2)c1
104% (inactive)	CN(C)C(=O)c1cccc(-c2ccc([C@H]3[C@H](CO)N4CCCCN(C(=O)C5CC5)C[C@@H]34)cc2)c1
72.3% (inactive)	CN(C)C(=O)c1cccc(-c2ccc([C@H]3[C@H](CO)N4CCCCN(C(=O)C5CCCCC5)C[C@@H]34)cc2)c1
133% (inactive)	O=C(C1CCC1)N1CCCCN2[C@@H](CO)[C@H](c3ccc(Br)cc3)[C@@H]2C1
